Peptide text beside a SMILES is read from it.
Columns and labels:
[1] = target: T1, Urotensin-2 receptor (Homo sapiens, UniProt Q9UKP6); test: Agonist activity at human U-IIR expressed in HEK293-A cells by Fluo4-AM dye based intracellular calcium mobilization assay; assay type: functional, cell-based
T1 sequence (Q9UKP6 whole entry): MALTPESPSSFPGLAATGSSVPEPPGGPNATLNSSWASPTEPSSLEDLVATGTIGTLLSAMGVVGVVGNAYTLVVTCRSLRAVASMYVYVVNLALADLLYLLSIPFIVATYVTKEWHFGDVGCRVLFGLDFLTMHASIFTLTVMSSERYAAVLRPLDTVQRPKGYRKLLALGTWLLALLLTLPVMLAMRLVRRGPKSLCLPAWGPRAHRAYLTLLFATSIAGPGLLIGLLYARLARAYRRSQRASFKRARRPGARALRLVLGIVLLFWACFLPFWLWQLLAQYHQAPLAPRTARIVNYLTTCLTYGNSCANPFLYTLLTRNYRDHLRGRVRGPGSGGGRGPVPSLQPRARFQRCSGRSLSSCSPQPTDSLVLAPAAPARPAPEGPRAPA

[2] = target: Somatostatin receptor type 1 (Homo sapiens, UniProt P30872); test: Displacement of [125I-Tyr11]-SS14 from human SSTR1 expressed in HEK293-A cells incubated for 30 mins by gamma counting based competition radioligand binding assay; assay type: cell-based
Somatostatin receptor type 1, sequence (P30872 whole entry): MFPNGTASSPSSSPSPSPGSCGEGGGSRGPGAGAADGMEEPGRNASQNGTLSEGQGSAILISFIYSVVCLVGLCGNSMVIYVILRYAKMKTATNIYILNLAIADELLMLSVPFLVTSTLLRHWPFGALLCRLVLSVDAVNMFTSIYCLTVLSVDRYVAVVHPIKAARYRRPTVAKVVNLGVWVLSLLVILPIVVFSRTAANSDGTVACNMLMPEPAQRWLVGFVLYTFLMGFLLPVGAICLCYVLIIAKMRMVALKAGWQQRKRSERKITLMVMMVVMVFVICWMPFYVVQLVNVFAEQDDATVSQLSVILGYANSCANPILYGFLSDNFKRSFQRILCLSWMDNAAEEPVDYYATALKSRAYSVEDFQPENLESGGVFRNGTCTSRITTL
Procedure, shortened: (§1)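 Competition binding on HEK293A cells overexpressing the given human SSTR subtype, seeded overnight. Binding buffer: 50 mM Tris-HCl pH 7.4, 5 mM MgCl2, 1 mM CaCl, 0.5% BSA, protease inhibitors. 100000 cpm [125I-Tyr11]-SS14 (chloramine-T iodinated, HPLC-purified) with varying competitor, 30 min at 37 °C. Cells washed four times in cold buffer, lysed in 1 N NaOH, gamma counted. Mean ± SD, three experiments in duplicate.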

[3] = target: Somatostatin receptor type 5 (Homo sapiens, UniProt P35346); test: Displacement of [125I-Tyr11]-SS14 from human SSTR5 expressed in HEK293-A cells incubated for 30 mins by gamma counting based competition radioligand binding assay; assay type: cell-based; procedure, shortened: as §1
Somatostatin receptor type 5, sequence (P35346 whole entry): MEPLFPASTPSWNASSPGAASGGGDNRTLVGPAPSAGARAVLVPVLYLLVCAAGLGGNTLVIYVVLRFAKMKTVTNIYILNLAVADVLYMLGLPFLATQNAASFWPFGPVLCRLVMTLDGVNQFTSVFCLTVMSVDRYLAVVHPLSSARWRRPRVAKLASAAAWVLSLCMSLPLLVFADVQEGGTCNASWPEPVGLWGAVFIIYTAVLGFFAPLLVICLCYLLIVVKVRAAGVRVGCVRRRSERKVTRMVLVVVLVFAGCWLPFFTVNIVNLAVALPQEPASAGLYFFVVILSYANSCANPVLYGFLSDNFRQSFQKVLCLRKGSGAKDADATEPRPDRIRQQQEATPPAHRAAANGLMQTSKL

[4] = target: Somatostatin receptor type 2 (Homo sapiens, UniProt P30874); test: Displacement of [125I-Tyr11]-SS14 from human SSTR2 expressed in HEK293-A cells incubated for 30 mins by gamma counting based competition radioligand binding assay; assay type: cell-based; procedure, shortened: as §1
Somatostatin receptor type 2, sequence (P30874 whole entry): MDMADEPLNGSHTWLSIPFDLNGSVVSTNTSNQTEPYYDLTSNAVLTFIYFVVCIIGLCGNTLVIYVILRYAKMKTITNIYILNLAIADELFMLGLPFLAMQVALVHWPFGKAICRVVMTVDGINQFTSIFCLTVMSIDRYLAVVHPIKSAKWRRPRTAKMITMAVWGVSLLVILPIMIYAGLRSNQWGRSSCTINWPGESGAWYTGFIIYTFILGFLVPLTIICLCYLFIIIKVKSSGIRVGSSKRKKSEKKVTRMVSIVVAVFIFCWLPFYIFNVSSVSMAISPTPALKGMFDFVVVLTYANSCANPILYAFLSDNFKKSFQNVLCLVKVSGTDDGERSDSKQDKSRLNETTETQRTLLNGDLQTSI

[5] = Half life in 25% human serum by RP-HPLC analysis; assay type: ADME, cell-free
Procedure, shortened: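 Peptide at 50 μg/mL final in RPMI with 25% (v/v) human serum, pre-equilibrated at 37 °C. Samples taken at set times into 6% TCA, iced 15 min, spun at 18000g. Supernatant run on C18 RP-HPLC, 25–80% acetonitrile gradient over 15 min at 30 °C, absorbance at 214 and 280 nm.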

[6] = target: Somatostatin receptor type 3 (Homo sapiens, UniProt P32745); test: Displacement of [125I-Tyr11]-SS14 from human SSTR3 expressed in HEK293-A cells incubated for 30 mins by gamma counting based competition radioligand binding assay; assay type: cell-based; procedure, shortened: as §1
Somatostatin receptor type 3, sequence (P32745 whole entry): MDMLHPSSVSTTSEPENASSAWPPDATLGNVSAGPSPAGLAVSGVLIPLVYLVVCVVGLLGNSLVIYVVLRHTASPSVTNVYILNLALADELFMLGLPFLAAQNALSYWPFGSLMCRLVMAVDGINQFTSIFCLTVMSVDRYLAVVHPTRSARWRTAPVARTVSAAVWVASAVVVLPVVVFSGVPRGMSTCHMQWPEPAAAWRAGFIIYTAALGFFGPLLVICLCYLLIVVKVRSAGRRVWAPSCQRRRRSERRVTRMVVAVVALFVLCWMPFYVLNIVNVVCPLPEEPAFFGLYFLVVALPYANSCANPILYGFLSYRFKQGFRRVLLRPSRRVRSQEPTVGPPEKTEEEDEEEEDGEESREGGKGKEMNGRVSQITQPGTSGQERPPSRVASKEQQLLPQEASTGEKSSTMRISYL

[7] = target: T1, Urotensin-2 receptor; test: Displacement of [125I-Tyr9]-U-II from human U-IIR expressed in HEK293-A cells incubated for 30 mins by gamma counting based competition radioligand binding assay; assay type: cell-based
[8] = target: T2, Urotensin-2 receptor (Homo sapiens) (UniProt Q9UKP6); test: Agonist activity at human U-IIR expressed in HEK293-A cells at 500 nM by Fluo4-AM dye based intracellular calcium mobilization assay relative to control; conditions: filed as agonist, dose nM 500
T2 sequence (whole entry): T1 sequence (Q9UKP6 whole entry)

[9] = target: T2, Urotensin-2 receptor (Homo sapiens); test: Agonist activity at human U-IIR expressed in HEK293-A cells at 500 nM by Fluo4-AM dye based intracellular calcium mobilization assay relative to control; assay type: functional, cell-based; conditions: filed as agonist

Structure (SMILES)	EC50 [1]	IC50 [2]	IC50 [3]	IC50 [4]	half-life [5]	IC50 [6]	IC50 [7]	%max [8]	%max [9]
CC(C)[C@H](NC(=O)[C@@H]1CSSC[C@H](NC(=O)[C@H](CC(=O)O)NC(=O)[C@@H]2CCCN2C(=O)[C@@H](NC(=O)[C@@H](N)CCC(=O)O)[C@@H](C)O)C(=O)N[C@@H](Cc2ccccc2)C(=O)N[C@@H](Cc2c[nH]c3ccccc23)C(=O)N[C@@H](CCCCN)C(=O)N[C@@H](Cc2ccc(O)cc2)C(=O)N1)C(N)=O	0.00146 µM	10.5 µM	7.6 µM	2.98 µM	3.48 h	8.64 µM	0.002 µM	–	–
CC(=O)N[C@@H](Cc1ccccc1)C(=O)N[C@@H](Cc1c[nH]c2ccccc12)C(=O)N[C@@H](CCCCN)C(=O)N[C@@H](Cc1ccc(O)cc1)C(N)=O (Ac-FWKY-NH2)	–	–	–	–	–	–	–	57%	57%
CC[C@H](NC(=O)[C@H](Cc1ccc(O)c([N+](=O)[O-])c1)NC(=O)[C@H](CCCCN)NC(=O)[C@H](Cc1c[nH]c2ccccc12)NC(=O)[C@H](Cc1c[nH]c2ccccc12)NC(=O)[C@H](N)CC(N)=O)C(N)=O	0.00475 µM	6.72 µM	28.4 µM	37.5 µM	22 h	6.07 µM	0.6 µM	–	–

Reference: ChEMBL document CHEMBL4715795, “Urolinin: The First Linear Peptidic Urotensin-II Receptor Agonist” (J Med Chem, 2016)
